Our source for the EGFR remaining fraction values is PubChem BioAssay AID602146 (NMMLSC, 2011).

The assay deals with SCC-12F cells, EGF-induced EGFR degradation, Western blot. In words: EGFR lysosomal turnover delay in cells – SCC-12F cells, Western blot, mechanism study for Ras-related GTPase inhibitor project (AID 602146). The following applies: at 100 µM, stronger effect = higher value; for EGFR remaining fraction at 60 min: measured here: 60 min time point. The method, boiled down:
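Compound dosing: 10–100 µM compound; Schedule: 2 h compound pretreatment, then EGF exposure up to 2 h; Technique: EGFR Western blot; Read-out: EGFR fraction versus time zero, compared with DMSO; Benchmarks: DMSO vehicle reference.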

Molecules are shown by their SMILES.

For the molecule `CC1(C)Cc2c(sc(NC(=S)NC(=O)c3ccc(F)cc3)c2C(=O)O)CO1`, the EGFR remaining fraction at 120 min is 0.241 and the EGFR remaining fraction at 60 min was 0.561.

For the molecule `CC1(C)Cc2c(sc(NC(=S)NC(=O)c3ccc(Br)cc3)c2C(=O)O)CO1`, the EGFR remaining fraction at 120 min was 0.643 and the EGFR remaining fraction at 60 min came to 0.696.

In the case of `COc1cccc(C(=O)NC(=S)Nc2sc3c(c2C(=O)O)CC(C)(C)OC3)c1`, the EGFR remaining fraction at 120 min is 1.24 and the EGFR remaining fraction at 60 min was found to be 0.651.
